Assay results published in ChEMBL document CHEMBL1158806, “Cytotoxic activity of some natural and synthetic guaianolides” (J Nat Prod, 2005).

How the values were obtained:
Format in all cases: functional, cell-based
SK-MEL-2 = test: Cytotoxicity against human SK-MEL-2 cells after 3 days by SRB assay; conditions: SK-MEL-2, 72 h
Outline: (§1)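 Cells kept in RPMI-1640 with 25 mM HEPES, 0.25% sodium bicarbonate, 10% FBS and 100 µg/mL kanamycin. Freshly trypsinized cells seeded at 1500-7500 per well, with compound added from DMSO-diluted stock. After 3 days, attached cells fixed with cold 50% TCA and stained with 0.4% SRB. Bound dye solubilized and absorbance read at 562 nm. IC50 is 50% growth reduction, mean of three determinations.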

[1] = Cytotoxicity against human KBVIN cells after 3 days by SRB assay; conditions: 72 h; outline: as §1
1A9 = test: Cytotoxicity against human 1A9 cells after 3 days by SRB assay; conditions: 1A9, 72 h; outline: as §1
A549 = test: Cytotoxicity against human A549 cells after 3 days by SRB assay; conditions: A549, 72 h; outline: as §1
HCT-8 = test: Cytotoxicity against human HCT8 cells after 3 days by SRB assay; conditions: HCT-8, 72 h; outline: as §1
KB = test: Cytotoxicity against human KB cells after 3 days by SRB assay; conditions: 72 h; outline: as §1
MCF7 = test: Cytotoxicity against human MCF7 cells after 3 days by SRB assay; conditions: MCF7, 72 h; outline: as §1

What does the source list for `C=C1C(=O)O[C@H]2[C@H]1[C@@H](OC(=O)[C@@]1(C)CO1)CC(=C)[C@@H]1C[C@H](OC(=O)[C@H](O)[C@@H](NC(=O)c3ccccc3)c3ccccc3)[C@@]3(CO3)[C@H]21`?
IC50 (SK-MEL-2): 1000 nM; IC50 [1]: 7500 nM; IC50 (1A9): 200 nM; IC50 (A549): 800 nM; IC50 (HCT-8): 500 nM; IC50 (KB): 300 nM

What does the source list for `C=C1C(=O)O[C@H]2[C@H]1[C@@H](OC(=O)[C@](C)(O)CBr)CC(=C)[C@@H]1C[C@H](O)[C@](O)(CBr)[C@H]21`?
IC50 [1]: 1300 nM; IC50 (1A9): 400 nM; IC50 (A549): 4200 nM; IC50 (KB): 1100 nM

What does the source list for `C=C1C(=O)O[C@H]2[C@H]1[C@@H](OC(=O)[C@](C)(O)CI)CC(=C)[C@@H]1C[C@H](O)[C@]3(CO3)[C@H]21`?
IC50 [1]: 1800 nM; IC50 (1A9): 800 nM; IC50 (A549): 7300 nM; IC50 (KB): 2000 nM

For `C=C1C(=O)O[C@H]2[C@H]1[C@@H](OC(=O)[C@@]1(C)CO1)CC(=C)[C@@H]1C[C@H](OC(=O)[C@@H]3OC(c4ccccc4)=N[C@H]3c3ccccc3)[C@@]3(CO3)[C@H]21`, which IC50 (SK-MEL-2) is on record?
The IC50 was 1500 nM.

What about the IC50 [1] of the same molecule?
The IC50 was 2600 nM.

And the IC50 (1A9)?
The IC50 was 800 nM.

What about the IC50 (A549) of the same molecule?
The IC50 was 3400 nM.

What about the IC50 (HCT-8) of the same molecule?
Its IC50 is 500 nM.

And the IC50 (KB)?
The IC50 was 2600 nM.

With `C=C1C(=O)O[C@H]2[C@H]1[C@@H](OC(=O)[C@](C)(O)CBr)CC(=C)[C@@H]1C[C@H](O)[C@]3(CO3)[C@H]21` as the molecule, how does the IC50 (SK-MEL-2) read?
The IC50 was 3600 nM.

And the IC50 [1]?
Its IC50 is 6300 nM.

And the IC50 (1A9)?
Its IC50 is 1100 nM.

What about the IC50 (A549) of the same molecule?
The IC50 was 4300 nM.

What about the IC50 (HCT-8) of the same molecule?
The IC50 was 1300 nM.

And the IC50 (KB)?
Its IC50 is 1100 nM.

Which results are given for `C=C1C(=O)O[C@H]2[C@H]1[C@@H](OC(=O)[C@](C)(O)CI)CC(=C)[C@@H]1C[C@H](O)[C@](O)(CI)[C@H]21`?
IC50 (SK-MEL-2): 2600 nM; IC50 [1]: 5500 nM; IC50 (1A9): 1300 nM; IC50 (A549): 3600 nM; IC50 (HCT-8): 1300 nM; IC50 (KB): 1000 nM

For `C=C1C(=O)O[C@H]2[C@H]1[C@@H](OC(=O)[C@@]1(C)CO1)CC(=C)[C@@H]1C[C@H](O)[C@](O)(CI)[C@H]21`, which IC50 (SK-MEL-2) is on record?
Its IC50 is 9400 nM.

What about the IC50 [1] of the same molecule?
Its IC50 is 18600 nM.

And the IC50 (1A9)?
Its IC50 is 5600 nM.

And the IC50 (A549)?
Its IC50 is 13700 nM.

And the IC50 (HCT-8)?
Its IC50 is 4500 nM.

What about the IC50 (KB) of the same molecule?
The IC50 was 4100 nM.

Which results are given for `C=C(C)C(=O)O[C@H]1CC(=C)[C@@H]2C[C@H](O)C(=C)[C@@H]2[C@H]2OC(=O)C(=C)[C@@H]21` [AGUERIN B]?
IC50 (A549): 26400 nM; IC50 (MCF7): 3300 nM

For `C=C1C(=O)O[C@H]2[C@H]1[C@@H](OC(=O)[C@](C)(O)CO)CC(=C)[C@@H]1C[C@H](O)[C@]3(CO3)[C@H]21` [BABYLIN A], which IC50 (A549) is on record?
The IC50 was greater than 26300 nM.

And the IC50 (MCF7)?
Its IC50 is greater than 26300 nM.

For `C=C1C(=O)O[C@H]2[C@H]1[C@@H](OC(=O)[C@@]1(C)CO1)CC(=C)[C@@H]1C[C@H](O)[C@](O)(CO)[C@H]21` [BABYLIN B], which IC50 (A549) is on record?
The IC50 was greater than 26300 nM.

And the IC50 (MCF7)?
The IC50 was greater than 26300 nM.

Which IC50 (A549) does the source give for `C=C1C(=O)O[C@H]2[C@H]1[C@@H](OC(=O)[C@@](C)(O)CO)CC(=C)[C@@H]1C[C@H](O)[C@@](O)(CCl)[C@H]21` [CEBELLIN J] here?
Its IC50 is greater than 24000 nM.

What about the IC50 (MCF7) of the same molecule?
Its IC50 is greater than 24000 nM.

For `C=C1C(=O)O[C@H]2[C@H]1[C@@H](OC(=O)[C@](C)(O)CCl)CC(=C)[C@@H]1C[C@H](O)[C@](O)(CCl)[C@H]21` [CENTAUREPENSIN], which IC50 [1] is on record?
Its IC50 is 2800 nM.

And the IC50 (1A9)?
The IC50 was 700 nM.

And the IC50 (A549)?
The IC50 was 10300 nM.

And the IC50 (KB)?
Its IC50 is 4100 nM.

With `C=C1C(=O)O[C@H]2[C@H]1[C@@H](OC(=O)[C@](C)(O)CCl)CC(=C)[C@@H]1C[C@H](O)[C@]3(CO3)[C@H]21` [CHLOROHYSSOPIFOLIN C] as the molecule, how does the IC50 [1] read?
Its IC50 is 1500 nM.

What about the IC50 (1A9) of the same molecule?
Its IC50 is 800 nM.

What about the IC50 (A549) of the same molecule?
The IC50 was 9300 nM.

And the IC50 (MCF7)?
Its IC50 is 1500 nM.

What about the IC50 (HCT-8) of the same molecule?
Its IC50 is 1600 nM.

What about the IC50 (KB) of the same molecule?
Its IC50 is 2000 nM.

Which results are given for `C=C(CO)C(=O)O[C@H]1CC(=C)[C@@H]2C[C@H](O)C(=C)[C@@H]2[C@H]2OC(=O)C(=C)[C@@H]21` [CYNAROPICRIN]?
IC50 (SK-MEL-2): 5800 nM; IC50 (A549): 16500 nM; IC50 (MCF7): 3200 nM; IC50 (KB): 15900 nM

Which results are given for `C=C(CO)C(=O)O[C@H]1CC(=C)[C@@H]2C[C@H](O)[C@]3(CO3)[C@@H]2[C@H]2OC(=O)C(=C)[C@@H]21` [JANERIN]?
IC50 (SK-MEL-2): 8000 nM; IC50 [1]: 25900 nM; IC50 (1A9): 5000 nM; IC50 (A549): 19900 nM; IC50 (HCT-8): 5500 nM; IC50 (KB): 3000 nM

Which IC50 (A549) does the source give for `CO[C@@]12[C@H](COC(N)=O)C3=C(C(=O)C(C)=C(N)C3=O)N1C[C@@H]1N[C@@H]12` [MITOMYCIN] here?
The IC50 was 300 nM.

What about the IC50 (MCF7) of the same molecule?
Its IC50 is 1500 nM.

And the IC50 (HCT-8)?
Its IC50 is 600 nM.

What about the IC50 (KB) of the same molecule?
The IC50 was 600 nM.

With `CC(=O)O[C@H]1C(=O)[C@@]2(C)[C@H]([C@H](OC(=O)c3ccccc3)[C@]3(O)C[C@H](OC(=O)[C@H](O)[C@@H](NC(=O)c4ccccc4)c4ccccc4)C(C)=C1C3(C)C)[C@]1(OC(C)=O)CO[C@@H]1C[C@@H]2O` [PACLITAXEL] as the molecule, how does the IC50 (1A9) read?
Its IC50 is 2 nM.

And the IC50 (HCT-8)?
Its IC50 is 13 nM.

And the IC50 (KB)?
The IC50 was 1 nM.

For `C=C1C(=O)O[C@H]2[C@H]1[C@@H](OC(=O)[C@]1(C)CO1)CC(=C)[C@@H]1C[C@H](O)[C@]3(CO3)[C@H]21` [REPIN], which IC50 (SK-MEL-2) is on record?
The IC50 was 2500 nM.

What about the IC50 [1] of the same molecule?
Its IC50 is 800 nM.

What about the IC50 (1A9) of the same molecule?
The IC50 was 300 nM.

And the IC50 (A549)?
Its IC50 is 2500 nM.

What about the IC50 (MCF7) of the same molecule?
Its IC50 is 1100 nM.

What about the IC50 (HCT-8) of the same molecule?
Its IC50 is 800 nM.

What about the IC50 (KB) of the same molecule?
Its IC50 is 1400 nM.
